Bioassay records as filed in PubChem.
Hits are enriched below; roughly 3.7% of the tested compounds scored in any of these assays.
MPTP block: mitochondrial permeability transition pore inhibitors, primary screen, biochemical, isolated mouse mitochondria, absorbance. actives 1.4% (n = 360,000). AID 602449, 2012. Ca2+ swelling absorbance, 30 min. inhibition, % at 10 µM;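 active means inhibition of 50% or more, scaled per plate between neutral and stimulator controls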;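 further: 0% = DMSO wells given calcium and 100% = 1 mM EGTA wells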
aDG glyco up: activators of alpha-DG glycosylation, primary screen, uHTS, Pro5-aDG cells, AlphaScreen. alpha-DG glycosylation AlphaScreen (IIH6); 0% Pro5, 100% B10-LARGE cell signal. activation, % at 10 µM. actives 0.22% (n = 360,000). AID 624168, 2012;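 active means activation of at least 8% versus controls, or a plate z-score of at least 8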;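 further: Pro5 are CHO cells carrying HIG-tagged alpha-DG that lacks glycosylation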
procasp7 counter: procaspase-7 activators, primary screen, counter-screen for procaspase-3 activator project, biochemical, absorbance, HTS, human; Caspase-7 (Homo sapiens), P55210; recombinant procaspase-7, Ac-DEVD-pNA absorbance 405 nm; D23A/D198A/D206A triple mutant, cannot self-cleave; scale: DMSO 0, 5 µM enzyme 100; activation, % at 8.5 µM; actives 0.093% (n = 330,000); AID 463210, 2010;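 active means percent activation above the screen-wide mean plus 3 SD, cut at about 25% in these data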
Target sequence (P55210 whole entry D23A/D198A/D206A): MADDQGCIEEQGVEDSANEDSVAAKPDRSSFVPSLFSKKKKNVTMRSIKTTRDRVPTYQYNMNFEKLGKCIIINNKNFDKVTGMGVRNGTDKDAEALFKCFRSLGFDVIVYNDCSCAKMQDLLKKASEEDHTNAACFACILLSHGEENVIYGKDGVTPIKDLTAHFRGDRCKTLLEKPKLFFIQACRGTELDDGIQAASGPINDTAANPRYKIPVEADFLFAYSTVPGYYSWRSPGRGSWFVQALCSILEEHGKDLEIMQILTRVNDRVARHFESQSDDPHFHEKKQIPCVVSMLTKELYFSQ
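System: Uncleavable procaspase-7 mutant enzyme; Amount: 2 µM procaspase-7 mutant as dispensed; Schedule: 1 h compound preincubation, 2 h substrate cleavage, 25 °C; Measured by: 405 nm absorbance of p-nitroaniline; Evaluation: percent activation from buffer-corrected 0–120 min absorbance change; Control set: low DMSO alone, high DMSO plus 5 µM PC-7.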
NR3A LBD binder: binders of NR3A ligand-binding domain, primary screen, biophysical, differential scanning fluorimetry, uHTS. NR3A LBD differential scanning fluorimetry, Tm shift; 0% = protein alone, 100% = glycine-bound protein. Tm shift relative to glycine control, % at 25 µM. actives 2.5% (n = 340,000);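 active means melting temperature shift of at least 10% of the positive control shift, at one fixed dose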
procasp3 activ: activators of human procaspase-3 D3A mutant, primary screen, biochemical, absorbance, PC-3 D3A mutant, single concentration; Caspase-3 (Homo sapiens), P42574; recombinant procaspase-3 D3A, Ac-DEVD-pNA absorbance 405 nm; activation, % at 8.5 µM; actives 0.11% (n = 330,000); AID 463141, 2010;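 active means activation above the mean of all tested compounds plus 3 SD, cut at about 21% in these data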;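 further: 0% = DMSO alone and 100% = DMSO wells spiked with extra 5 µM PC-3 D3A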
Target sequence (P42574 whole entry D9A/D28A/D175A): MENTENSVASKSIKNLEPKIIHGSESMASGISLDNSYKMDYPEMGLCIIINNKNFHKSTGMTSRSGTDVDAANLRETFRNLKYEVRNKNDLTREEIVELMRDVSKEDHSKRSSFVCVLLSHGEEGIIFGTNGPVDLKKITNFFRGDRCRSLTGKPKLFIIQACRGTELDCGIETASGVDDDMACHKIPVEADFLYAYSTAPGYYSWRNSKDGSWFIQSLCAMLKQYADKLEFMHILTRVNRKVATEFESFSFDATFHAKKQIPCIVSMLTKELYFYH
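Assay system – Procaspase-3 D3A mutant · Benchmarks – DMSO low control, extra-enzyme high control · Technique – 405 nm absorbance of p-nitroaniline, reads at 0 and 120 min · Doses – 8.5 µM nominal · Measure – % activation between DMSO and enzyme-spiked controls · Also added – Ac-DEVD-pNA chromogenic peptide substrate · Schedule – 1 h compound preincubation, 2 h substrate hydrolysis at 25 °C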
Active calls of the source: *; . = no result given.

SMILES | MPTP block | aDG glyco up | procasp7 counter | NR3A LBD binder | procasp3 activ
O=S(=O)(NCCCCNS(=O)(=O)c1c(F)cccc1F)c1ccc2c(c1)OCCO2 | 0 | 0 | 7 | 15* | 2
COc1ccc(NC(=S)Nc2ccc(OCc3ccccc3)cc2)c(OC)c1 | 13 | 0 | -13 | 10* | -10
Oc1ccc(/C=N/Nc2ccc(C(F)(F)F)cn2)cc1 | 4 | 0 | 4 | 26* | 5
CCc1nc2c(OCCC3CCCCC3)cccn2c1N(C)C(=O)C(C)C | -1 | 0 | . | . | .
COc1ccc(CCNC(=O)CSc2nn(-c3ccccc3)c(=S)s2)cc1OC | 2 | 0 | -5 | 19* | 2
Cc1cc(N/N=C/c2ccc(O)c(C)c2O)nc(-c2ccccc2O)n1 | 4 | -1 | 3 | 32* | 0
CC(=O)C12CCCCC1CC1[C@@H]3CC(C)C4=CC(=O)CC[C@]4(C)C3CC[C@@]12C (stereo partly specified) | 0 | 0 | . | 22* | .
CC(C)[C@H](NS(=O)(=O)c1ccccc1)C(=O)OCC(=O)NC(=O)c1cccn1C | -2 | 0 | 1 | -4 | 5
O=C(O)c1cccc2c1-c1ccc(Cl)cc1C2=O | -2 | 0 | . | 14* | .
COC(=O)c1c(NC(=O)c2ccccc2[N+](=O)[O-])sc2c1CC(C)(C)NC2(C)C | 0 | 0 | -1 | -6 | 2
O=C(Nc1ccc2nsnc2c1)c1ccc2c(c1)OCO2 | 0 | 0 | -7 | 14* | 3
O=C(NNC(=O)c1cccnc1SCc1cccc([N+](=O)[O-])c1)c1ccc(F)cc1 | 2 | 0 | 3 | -6 | 4
Cc1ccc(Nc2nc(N)nc(CSc3nc4ccccc4s3)n2)cc1 | 5 | 1 | 10 | 17* | -2
FC(F)Sc1ccc(NC(=S)NC2CCC(NC(=S)Nc3ccc(SC(F)F)cc3)CC2)cc1 (stereo unspecified) | 4 | 0 | -8 | 17* | -15
O=C1N=c2ccccc2=C1c1sc(NS(=O)(=O)Cc2ccccc2)nc1O | 7 | 0 | -9 | -4 | -9
Cn1ncc(Br)c1C(=O)Nc1ccc(Br)cn1 | 1 | 0 | -3 | -3 | 16
Cc1ccsc1C(=O)Nc1ccc(OCc2ccccc2)cc1 | -3 | 0 | 5 | 18* | -8
CCCCn1nc(C(=O)Nc2ccc(-n3cnnn3)cc2)c2ccccc2c1=O | 0 | 0 | -17 | -2 | 4
CCOC(=O)C1(C)CCCN(C(=O)c2ccc3ccccc3c2)C1 (stereo unspecified) | 0 | 1 | . | . | .
NC(c1ccccc1)c1csc(NC(=O)Nc2cccc(Cl)c2)n1 (stereo unspecified) | 3 | 2 | . | . | .
NC(N)=NS(=O)(=O)c1ccc(N/C=C/C(=O)c2ccc(Cl)c(Cl)c2)cc1 | 1 | 0 | -2 | 13* | -6
Cc1ccc(S(=O)(=O)N2CC(O)CC2C(=O)OCC(=O)Nc2ccc([N+](=O)[O-])cc2C(F)(F)F)cc1C (stereo unspecified) | 0 | 0 | -6 | -2 | -1
Cc1nc(NCCc2cnc[nH]2)c2oc3ccccc3c2n1 | -3 | 0 | 5 | -3 | 10
Cc1cc(C)c(C#N)c(SCC(=O)Nc2cc(C)on2)n1 | 0 | 0 | 0 | 0 | 1
Cc1ccc(NC(=O)CC2C(=O)N(Cc3ccccc3)C(=S)N2NC(=O)c2ccccc2)c(C)c1 (stereo unspecified) | 6 | 0 | 5 | 11* | -2
SMILES | MPTP block | aDG glyco up | procasp7 counter | NR3A LBD binder | procasp3 activ
O=C(/C=C/c1cccc([N+](=O)[O-])c1)c1ccco1 | -1 | 0 | -2 | 0 | -6
COC(=O)c1cc2oc(C)cc2n1CC(=O)N(C)c1ccccc1 | 0 | 0 | 4 | 11* | 6
COc1cc(OC)nc(Nc2nc(C(N)Cc3ccc(F)cc3)cs2)n1 (stereo unspecified) | 2 | 6 | . | . | .
CC(C)CCN(C(=O)c1cn2ccccc2n1)c1c(N)n(Cc2ccccc2)c(=O)[nH]c1=O | 0 | 1 | . | -1 | .
Cc1ccc(C(OCC(O)CN2CCCCC2)c2ccccc2)cc1 (stereo unspecified) | 1 | 0 | -5 | 0 | 7
CN1CCN(S(=O)(=O)c2ccc(NC(=O)C(C)(C)C)cc2)CC1 | -2 | 0 | -1 | 11* | -5
COc1ccc2ccccc2c1/C=N/NC(=O)c1ccc([N+](=O)[O-])cc1 | 0 | 0 | -4 | 1 | 0
CCOC(=O)c1[nH]c2ccc(F)cc2c1NC(=O)c1cc(OC)c(OC)c(OC)c1 | -1 | 0 | -2 | -7 | -1
CCOc1ccc(CCNC(=O)c2nnn(CC(=O)Nc3ccccc3C)c2N)cc1OCC | -2 | 0 | -5 | 12* | -2
Cc1ccc(Cn2c(=N)n(CC(=O)c3ccccc3)c3ccccc32)cc1 | 4 | 12* | 8 | 2 | -2
CCC(=O)Nc1cc(OC)c(NC(=S)Nc2ccccc2CC)cc1OC | 0 | 0 | . | . | .
Cc1ccccc1OCc1nnc(SCC(=O)Nc2ccc3nc(SCC(=O)Nc4ccccc4)sc3c2)n1C | 4 | 0 | 2 | 17* | -8
CCNc1nc(Cl)nc(-c2cn(-c3ccccc3)c3ccccc23)n1 | 1 | 0 | -1 | 12* | -8
Nc1ccc(C(=O)Nc2ccc(NC(=O)c3ccco3)c(O)c2)cc1 | -2 | 0 | -3 | 22* | 5
CCOc1ccc(S(=O)(=O)Nc2ccccc2C(=O)N/N=C/c2c(OC)ccc3ccccc23)cc1 | 13 | 0 | 14 | 22* | 10
N#C/C(=C\c1ccc(-c2ccccc2C(=O)O)o1)c1nc2ccccc2[nH]1 | 1 | 0 | 0 | -16 | 1
Cc1ccc(C(=O)Nc2ccc(C)c(S(=O)(=O)Nc3ccccc3Cl)c2)s1 | 11 | 0 | 3 | 11* | 10
COC(=O)/C=C1/SC(=NC(=O)c2cccc([N+](=O)[O-])c2)NC1=O | 7 | 0 | -12 | 15* | -5
Cc1cccc(-c2cnc(C(O)c3ccc(Cl)cc3C)[nH]2)c1 (stereo unspecified) | 2 | 0 | . | . | .
O=C(C[C@H]1C[C@@H]2c3cc(NC(=O)c4ccc5c(c4)OCO5)ccc3O[C@@H]2[C@H](CO)O1)NCc1cc(F)ccc1F | 0 | 0 | . | . | .
CC(=O)Nc1ccc(S(=O)(=O)Nc2nc3ccccc3nc2Nc2cccc(O)c2)cc1 | 2 | 0 | 2 | 19* | -1
C[C@@H]1CN([C@H](C)CO)C(=O)CCCn2nncc2CO[C@@H]1CN(C)S(=O)(=O)c1ccc(-n2cccn2)cc1 | 0 | 0 | . | . | .
